The source made the active and inactive calls.
Assays:
Type in all cases: functional, cell-based
[1] = tested on: BT-549; assay: Growth inhibition of human BT549 cells at 10^-5 M incubated for 48 hrs by sulforhodamine B assay
How it was run: (§1)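 Run in the NCI59 one-dose cell-line screen, with each compound tested at a single concentration of 1 × 10−5 M.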

[2] = tested on: T47D; assay: Growth inhibition of human T47D cells at 10^-5 M incubated for 48 hrs by sulforhodamine B assay
How it was run: (§2)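 Tested at a single concentration of 1 × 10−5 M as part of the NCI59 cell-line one-dose screen.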

[3] = tested on: Hs-578T; assay: Growth inhibition of human Hs 578T cells at 10^-5 M incubated for 48 hrs by sulforhodamine B assay; how it was run: as §1
[4] = tested on: MCF7; assay: Growth inhibition of human MCF7 cells at 10^-5 M incubated for 48 hrs by sulforhodamine B assay; how it was run: as §1
[5] = tested on: MDA-MB-231; assay: Growth inhibition of human MDA-MB-231 cells at 10^-5 M incubated for 48 hrs by sulforhodamine B assay; how it was run: as §1
[6] = tested on: DU-145; assay: Growth inhibition of human DU145 cells at 10^-5 M incubated for 48 hrs by sulforhodamine B assay; how it was run: as §1
[7] = tested on: UO-31; assay: Growth inhibition of human UO31 cells at 10^-5 M incubated for 48 hrs by sulforhodamine B assay; how it was run: as §2
[8] = tested on: PC-3; assay: Growth inhibition of human PC3 cells at 10^-5 M incubated for 48 hrs by sulforhodamine B assay; how it was run: as §1
[9] = tested on: SN12C; assay: Growth inhibition of human SN12C cells at 10^-5 M incubated for 48 hrs by sulforhodamine B assay; how it was run: as §1
[10] = tested on: TK-10; assay: Growth inhibition of human TK10 cells at 10^-5 M incubated for 48 hrs by sulforhodamine B assay; how it was run: as §2
[11] = tested on: RXF 393; assay: Growth inhibition of human RXF393 cells at 10^-5 M incubated for 48 hrs by sulforhodamine B assay; how it was run: as §1
[12] = tested on: ACHN; assay: Growth inhibition of human ACHN cells at 10^-5 M incubated for 48 hrs by sulforhodamine B assay; how it was run: as §1
[13] = tested on: CAKI-1; assay: Growth inhibition of human Caki1 cells at 10^-5 M incubated for 48 hrs by sulforhodamine B assay; how it was run: as §1
[14] = tested on: A498; assay: Growth inhibition of human A498 cells at 10^-5 M incubated for 48 hrs by sulforhodamine B assay; how it was run: as §1
[15] = tested on: 786-0; assay: Growth inhibition of human 786-0 cells at 10^-5 M incubated for 48 hrs by sulforhodamine B assay; how it was run: as §1
[16] = tested on: NCI/ADR-RES; assay: Growth inhibition of human NCI/ADR-RES cells at 10^-5 M incubated for 48 hrs by sulforhodamine B assay; how it was run: as §1
[17] = tested on: SK-OV-3; assay: Growth inhibition of human SKOV3 cells at 10^-5 M incubated for 48 hrs by sulforhodamine B assay; how it was run: as §1
[18] = tested on: OVCAR-8; assay: Growth inhibition of human OVCAR8 cells at 10^-5 M incubated for 48 hrs by sulforhodamine B assay; how it was run: as §1
[19] = tested on: OVCAR-4; assay: Growth inhibition of human OVCAR4 cells at 10^-5 M incubated for 48 hrs by sulforhodamine B assay; how it was run: as §1
[20] = tested on: OVCAR-5; assay: Growth inhibition of human OVCAR5 cells at 10^-5 M incubated for 48 hrs by sulforhodamine B assay; how it was run: as §1
[21] = tested on: IGROV-1; assay: Growth inhibition of human IGROV1 cells at 10^-5 M incubated for 48 hrs by sulforhodamine B assay; how it was run: as §1
[22] = tested on: OVCAR-3; assay: Growth inhibition of human OVCAR3 cells at 10^-5 M incubated for 48 hrs by sulforhodamine B assay; how it was run: as §1
[23] = tested on: UACC-62; assay: Growth inhibition of human UACC62 cells at 10^-5 M incubated for 48 hrs by sulforhodamine B assay; how it was run: as §2
[24] = tested on: SK-MEL-5; assay: Growth inhibition of human SK-MEL-5 cells at 10^-5 M incubated for 48 hrs by sulforhodamine B assay; how it was run: as §1
[25] = tested on: UACC-257; assay: Growth inhibition of human UACC257 cells at 10^-5 M incubated for 48 hrs by sulforhodamine B assay; how it was run: as §2
[26] = tested on: SK-MEL-28; assay: Growth inhibition of human SK-MEL-28 cells at 10^-5 M incubated for 48 hrs by sulforhodamine B assay; how it was run: as §1
[27] = tested on: MDA-MB-435; assay: Growth inhibition of human MDA-MB-435 cells at 10^-5 M incubated for 48 hrs by sulforhodamine B assay; how it was run: as §1
[28] = tested on: SK-MEL-2; assay: Growth inhibition of human SK-MEL-2 cells at 10^-5 M incubated for 48 hrs by sulforhodamine B assay; how it was run: as §1
[29] = tested on: M14; assay: Growth inhibition of human M14 cells at 10^-5 M incubated for 48 hrs by sulforhodamine B assay; how it was run: as §1
[30] = tested on: U-251; assay: Growth inhibition of human U251 cells at 10^-5 M incubated for 48 hrs by sulforhodamine B assay; how it was run: as §2
[31] = tested on: LOX IMVI; assay: Growth inhibition of human LOXIMVI cells at 10^-5 M incubated for 48 hrs by sulforhodamine B assay; how it was run: as §1
[32] = tested on: SNB-19; assay: Growth inhibition of human SNB19 cells at 10^-5 M incubated for 48 hrs by sulforhodamine B assay; how it was run: as §1
[33] = tested on: SNB-75; assay: Growth inhibition of human SNB75 cells at 10^-5 M incubated for 48 hrs by sulforhodamine B assay; how it was run: as §1
[34] = tested on: SF-539; assay: Growth inhibition of human SF539 cells at 10^-5 M incubated for 48 hrs by sulforhodamine B assay; how it was run: as §1
[35] = tested on: SF-268; assay: Growth inhibition of human SF268 cells at 10^-5 M incubated for 48 hrs by sulforhodamine B assay; how it was run: as §1
[36] = tested on: SF-295; assay: Growth inhibition of human SF295 cells at 10^-5 M incubated for 48 hrs by sulforhodamine B assay; how it was run: as §1
[37] = tested on: SW-620; assay: Growth inhibition of human SW620 cells at 10^-5 M incubated for 48 hrs by sulforhodamine B assay; how it was run: as §2
[38] = tested on: HT-29; assay: Growth inhibition of human HT-29 cells at 10^-5 M incubated for 48 hrs by sulforhodamine B assay; how it was run: as §1
[39] = tested on: KM12; assay: Growth inhibition of human KM12 cells at 10^-5 M incubated for 48 hrs by sulforhodamine B assay; how it was run: as §1
[40] = tested on: HCT-116; assay: Growth inhibition of human HCT116 cells at 10^-5 M incubated for 48 hrs by sulforhodamine B assay; how it was run: as §1
[41] = tested on: HCT-15; assay: Growth inhibition of human HCT15 cells at 10^-5 M incubated for 48 hrs by sulforhodamine B assay; how it was run: as §1
[42] = tested on: HCC 2998; assay: Growth inhibition of human HCC2998 cells at 10^-5 M incubated for 48 hrs by sulforhodamine B assay; how it was run: as §1
[43] = tested on: NCI-H522; assay: Growth inhibition of human NCI-H522 cells at 10^-5 M incubated for 48 hrs by sulforhodamine B assay; how it was run: as §1
[44] = tested on: COLO 205; assay: Growth inhibition of human COLO205 cells at 10^-5 M incubated for 48 hrs by sulforhodamine B assay; how it was run: as §1
[45] = tested on: NCI-H460; assay: Growth inhibition of human NCI-H460 cells at 10^-5 M incubated for 48 hrs by sulforhodamine B assay; how it was run: as §1
[46] = tested on: NCI-H23; assay: Growth inhibition of human NCI-H23 cells at 10^-5 M incubated for 48 hrs by sulforhodamine B assay; how it was run: as §1
[47] = tested on: NCI-H322M; assay: Growth inhibition of human NCI-H322M cells at 10^-5 M incubated for 48 hrs by sulforhodamine B assay; how it was run: as §1
[48] = tested on: NCI-H226; assay: Growth inhibition of human NCI-H226 cells at 10^-5 M incubated for 48 hrs by sulforhodamine B assay; how it was run: as §1
[49] = tested on: HOP-62; assay: Growth inhibition of human HOP62 cells at 10^-5 M incubated for 48 hrs by sulforhodamine B assay; how it was run: as §1
[50] = tested on: HOP-92; assay: Growth inhibition of human HOP92 cells at 10^-5 M incubated for 48 hrs by sulforhodamine B assay; how it was run: as §1
[51] = tested on: A549; assay: Growth inhibition of human A549/ATCC cells at 10^-5 M incubated for 48 hrs by sulforhodamine B assay; how it was run: as §1
[52] = tested on: EKVX; assay: Growth inhibition of human EKVX cells at 10^-5 M incubated for 48 hrs by sulforhodamine B assay; how it was run: as §1
[53] = tested on: SR; assay: Growth inhibition of human SR cells at 10^-5 M incubated for 48 hrs by sulforhodamine B assay; how it was run: as §1
[54] = tested on: MOLT-4; assay: Growth inhibition of human MOLT4 cells at 10^-5 M incubated for 48 hrs by sulforhodamine B assay; how it was run: as §1
[55] = tested on: RPMI-8226; assay: Growth inhibition of human RPMI8226 cells at 10^-5 M incubated for 48 hrs by sulforhodamine B assay; how it was run: as §1
[56] = tested on: K562; assay: Growth inhibition of human K562 cells at 10^-5 M incubated for 48 hrs by sulforhodamine B assay; how it was run: as §1
[57] = tested on: CCRF-CEM; assay: Growth inhibition of human CCRF-CEM cells at 10^-5 M incubated for 48 hrs by sulforhodamine B assay; how it was run: as §1
[58] = tested on: HL-60(TB); assay: Growth inhibition of human HL-60(TB) cells at 10^-5 M incubated for 48 hrs by sulforhodamine B assay
How it was run: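 Run in the NCI59 cell-line one-dose screen, with each compound tested at a single concentration of 1 × 10−5 M.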

Measured: growth inhibition (GI)

COC(=O)C[C@H]1C(C)(C)[C@H](OC(=O)C(C)C)[C@@H]2[C@@H](OC(=O)C(C)C)[C@@]34O[C@]2(O)[C@]1(C)[C@H]3CC[C@]1(C)[C@H]4CC(=O)O[C@H]1c1ccoc1
inactive: all assays above
